What is called Ki is the equilibrium dissociation constant of an inhibitor or competing ligand from its target. In general, IC50 refers to the concentration that gives 50% inhibition. Read a low IC50 as inhibition by little substance.

Active and inactive are the calls of the source. No cut-off for these calls is given here. Some results are limits rather than exact numbers.

The text below walks through data of ChEMBL document CHEMBL3779852, “Structure-based design of N-substituted 1-hydroxy-4-sulfamoyl-2-naphthoates as selective inhibitors of the Mcl-1 oncoprotein” (Eur J Med Chem, 2016).

The species entered for one test is Homo sapiens. Nature of the test: Selectivity ratio of Ki for Bcl-XL (unknown origin) to Ki for His6-MBP tagged recombinant human Mcl-1 residues 172 to 327 expressed in Escherichia coli. An outline of the steps: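 Ratio computed as Ki(Bcl-xL) divided by Ki(Mcl-1). Both Ki values come from FP competition IC50s converted with the Nikolovska-Coleska equation, averaged over at least two independent assays. Hill-equation fit gives the IC50.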

The nature of test [1]: Inhibition of Bcl-XL (unknown origin) after 3 hrs by fluorescence polarization competition assay. Further details: species or system Homo sapiens. In general terms: Polarisation of emitted light reports the rotation of a fluorescent probe.
Test [2] addresses T1, Induced myeloid leukemia cell differentiation protein Mcl-1 (Homo sapiens, UniProt Q07820). The test is described as follows: Inhibition of His6-MBP tagged recombinant human Mcl-1 residues 172 to 327 expressed in Escherichia coli assessed as inhibition of interaction with Bak BH3 peptide (GQVGRQLAIIGDDINR) after 3 hrs by fluorescence polarization competition assay.
Another test concerns SK-MEL-5. Nature of the test: Antiproliferative activity against human SK-MEL-5 cells after 48 hrs by Cell titer blue viability assay. Conditions: SK-MEL-5, 48 h. Type of test: functional, cell-based.
In the next test the test system is A-375. The test is described as follows: Antiproliferative activity against human A375 cells after 48 hrs by Cell titer blue viability assay. Type of test: functional, cell-based. The conditions noted are these: A-375, 48 h. An outline of the steps: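 A375 cells seeded at 5,000/well in DMEM with 10% HIFBS and PenStrep, cultured overnight. Compounds added at final 4.69–300 μM (two-fold series) in 1% DMSO; vehicle controls also at 1% DMSO. After 48 h exposure, Cell Titer-Blue added for 2 h, fluorescence read at 560 ex/590 em. Percent viability relative to untreated cells, corrected for cell-free background.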
(In general: The colour change of resazurin is a common sign of viable cells or microbes.)

Test [3] addresses T1, Induced myeloid leukemia cell differentiation protein Mcl-1. The test is described as follows: Binding affinity to recombinant human 15N-labeled Mcl-1 (172 to 327 residues) expressed in Escherichia coli by NMR spectroscopy. A digest of the protocol:
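Proton shifts were referenced to the H2O/HDO signal (4.658 ppm versus external TSP) at 37 °C. The protein was size-exclusion purified to >98% purity by SDS-PAGE, with concentration determined by Bradford assay.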

T1 sequence (Q07820 whole entry, the tested form may be a part): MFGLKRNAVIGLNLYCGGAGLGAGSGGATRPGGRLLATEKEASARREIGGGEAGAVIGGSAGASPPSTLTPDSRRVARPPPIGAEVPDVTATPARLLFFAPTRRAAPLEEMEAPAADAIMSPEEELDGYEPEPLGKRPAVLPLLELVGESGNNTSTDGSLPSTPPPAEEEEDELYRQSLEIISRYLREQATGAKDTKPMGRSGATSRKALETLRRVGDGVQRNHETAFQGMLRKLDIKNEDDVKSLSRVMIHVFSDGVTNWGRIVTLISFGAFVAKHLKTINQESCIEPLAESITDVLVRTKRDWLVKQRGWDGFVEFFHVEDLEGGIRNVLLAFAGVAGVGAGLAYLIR

Consider `O=C(O)c1cc(S(=O)(=O)Nc2cccc3ccccc23)c2ccccc2c1O`, for which the Ratio Ki in the test listed under Homo sapiens turned out to be 10. For the same compound, the Ki in test [1] (read-out: Ki) came out at 110 µM.

Regarding `CC(=O)OCOC(=O)c1cc(S(=O)(=O)N(CC(C)C)c2ccc(OC(C)C)cc2)c2ccccc2c1O`, the inhibition result in test [2] is “inactive”. Further, in the test on SK-MEL-5, the IC50 turned out to be 15 µM.

Take `Cc1ccc(Oc2ccc(NS(=O)(=O)c3cc(C(=O)O)c(O)c4ccccc34)cc2)cc1`: the Ratio Ki in the test listed under Homo sapiens stood at 2.5. In addition, the Ki in test [1] (read-out: Ki) is 0.84 µM.

As to `COC(=O)c1cc(S(=O)(=O)N(CC(C)C)c2ccc(Br)cc2)c2ccccc2c1O`, in test [2], the Ki was > 500 µM.

In the case of `O=C(O)c1cc(S(=O)(=O)NCc2ccccc2)c2ccccc2c1O`, the Ki entry in test [1] was “Not Active”.

As to `COC(=O)c1cc(S(=O)(=O)N(CC(C)C)c2ccc(OC(C)C)cc2)c2ccccc2c1O`, the inhibition result in test [2] was “inactive”. Further, the half-maximal inhibitory concentration (IC50) in the test with SK-MEL-5 and in the test with A-375 was 300 µM throughout.

Take `O=C(O)c1cc(S(=O)(=O)Nc2ccc([N+](=O)[O-])cc2)c2ccccc2c1O`: the Ratio Ki in the test listed under Homo sapiens was 5.2. Moreover, in test [1] (read-out: Ki), the Ki is 23.3 µM.

With `Cc1cc(Oc2ccc(N(CC(C)C)S(=O)(=O)c3cc(C(=O)O)c(O)c4ccccc34)cc2)cc(C)c1Cl`, the Ratio Ki in the test filed under Homo sapiens was found to be 2.1. For the same compound, the inhibitory constant (Ki) in test [1] (read-out: Ki) stood at 0.17 µM.

In the case of `CC(C)CN(c1ccc(OC(C)C)cc1)S(=O)(=O)c1cc(C(=O)O)c(O)c2ccccc12`, the outcome in test [3] was Active. Also, the Ki in test [1] (read-out: Ki) came to 6.08 µM. For the same compound, the IC50 in the test with SK-MEL-5 is 300 µM; in the test on A-375, 150 µM.

Regarding `O=C(O)c1cc(S(=O)(=O)Nc2ccccc2)c2ccccc2c1O`, in test [1], the Ki result is reported as “Not Active”.

`O=C(O)c1cc(S(=O)(=O)NCc2ccc(Cl)cc2)c2ccccc2c1O`: the Ratio Ki in the test filed under Homo sapiens was found to be 16. Moreover, the Ki in test [1] (read-out: Ki) turned out to be 338 µM.

On to `COc1ccc(NS(=O)(=O)c2cc(C(=O)O)c(O)c3ccccc23)cc1`, for which the Ratio Ki in the test filed under Homo sapiens was determined as 6. Besides, in test [1] (read-out: Ki), the Ki amounted to 71.9 µM.

Take `Cc1cc(Oc2ccc(NS(=O)(=O)c3cc(C(=O)O)c(O)c4ccccc34)cc2)cc(C)c1Cl`: in the test filed under Homo sapiens, the Ratio Ki turned out to be 4.1. In test [1] (read-out: Ki), the inhibitory constant (Ki) was found to be 0.48 µM.

As for `CN(C)S(=O)(=O)c1cc(C(=O)O)c(O)c2ccccc12`, in test [1], the inhibition constant (Ki) entry is “Not Active”.

Turning to `O=C(O)c1cc(S(=O)(=O)Nc2ccc(Oc3ccc(Cl)cc3Cl)cc2)c2ccccc2c1O`, in the test listed under Homo sapiens, the Ratio Ki amounted to 2.4. Moreover, in test [1] (read-out: Ki), the Ki is 0.19 µM.

As to `O=C(O)c1cc(S(=O)(=O)Nc2ccc(Oc3cccc4ccccc34)cc2)c2ccccc2c1O`, the Ratio Ki in the test listed under Homo sapiens stood at 3.7. Moreover, the Ki in test [1] (read-out: Ki) was 0.22 µM.

Consider `NS(=O)(=O)c1cc(C(=O)O)c(O)c2ccccc12`, for which the inhibitory constant (Ki) result in test [1] is “Not Active”.

Turning to `O=C(O)c1cc(S(=O)(=O)Nc2ccccc2C(F)(F)F)c2ccccc2c1O`, the Ratio Ki in the test listed under Homo sapiens came out at 4.8. In addition, the Ki in test [1] (read-out: Ki) was 19.3 µM.

With `O=C(O)c1cc(S(=O)(=O)Nc2ccc(Br)cc2Br)c2ccccc2c1O`, the Ratio Ki in the test listed under Homo sapiens was 5.5. Also, the inhibition constant (Ki) in test [1] (read-out: Ki) was 2.31 µM.

For the compound `Cc1cc(Oc2ccc(N(C3CCCC3)S(=O)(=O)c3cc(C(=O)O)c(O)c4ccccc34)cc2)cc(C)c1Cl`, the Ratio Ki in the test listed under Homo sapiens came to 8.8. The Ki in test [1] (read-out: Ki) was found to be 0.29 µM.

Turning to `O=C(O)c1cc(S(=O)(=O)Nc2ccc(Br)cc2)c2ccccc2c1O`, the Ratio Ki in the test filed under Homo sapiens was 19. In addition, in test [1] (read-out: Ki), the Ki came to 51.4 µM. In addition, the half-maximal inhibitory concentration (IC50) in the test on SK-MEL-5 and in the test on A-375 was 300 µM each time.

Turning to `O=C(O)c1cc(S(=O)(=O)NCC2CCCCC2)c2ccccc2c1O`, the Ratio Ki in the test listed under Homo sapiens came to 11. Further, the inhibitory constant (Ki) in test [1] (read-out: Ki) was found to be 77.6 µM.

For the compound `Cc1cc(C)cc(Oc2ccc(NS(=O)(=O)c3cc(C(=O)O)c(O)c4ccccc34)cc2)c1`, the Ratio Ki in the test listed under Homo sapiens came to 1.4. The Ki in test [1] (read-out: Ki) was 0.39 µM.

`CC(C)Oc1ccc(NS(=O)(=O)c2cc(C(=O)O)c(O)c3ccccc23)cc1`: the inhibition constant Ki result in test [1] is “Not Active”.

For the compound `Cc1cc(Oc2ccc(N(Cc3ccccc3)S(=O)(=O)c3cc(C(=O)O)c(O)c4ccccc34)cc2)cc(C)c1Cl`, in test [1] (read-out: Ki), the Ki came to 0.34 µM. The IC50 with SK-MEL-5 came to 90 µM; in the test with A-375 it was 50 µM.

With `O=C(O)c1cc(S(=O)(=O)Nc2ccc3ccccc3c2)c2ccccc2c1O`, in the test filed under Homo sapiens, the Ratio Ki amounted to 15. In addition, in test [1] (read-out: Ki), the inhibition constant (Ki) was found to be 68.5 µM.

With `O=C(O)c1cc(S(=O)(=O)Nc2ccc(Oc3cccc(Br)c3)cc2)c2ccccc2c1O`, the Ratio Ki in the test listed under Homo sapiens amounted to 3.8. For the same compound, in test [1] (read-out: Ki), the Ki is 0.3 µM.

Consider `COC(=O)c1cc(S(=O)(=O)N(CC(C)C)c2ccc(Br)cc2)c2ccccc2c1OC`, for which the Ki in test [2] is > 500 µM.
